According to ChEMBL document CHEMBL1152377, “[(11)C]PR04.MZ, a promising DAT ligand for low concentration imaging: Synthesis, efficient (11)C-O-methylation and initial small animal PET studies” (Bioorg Med Chem Lett, 2009):
pIC50: −log10 of the molar value.

What was measured:
[1] = biological target: Sodium-dependent dopamine transporter (Homo sapiens, UniProt Q01959); test: Inhibition of human dopamine transporter
[2] = Ratio of drug uptake in striatum to cerebellum of Sprague-Dawley rat at 37 MBq, iv after 30 mins; type: ADME, organism-based; settings: in vivo, 0.5 h
How it was run: (§1)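 Male Sprague–Dawley rat, baseline small-animal PET. Tracer given at 37 MBq (1 mCi), specific activity 67 GBq/µmol. Full dynamic scan for 60 min, acquisition starting with tracer injection. Read-out is the striatum/cerebellum radioactivity-concentration ratio, taken at the 15, 30 and 60 min time frames.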

Striatum [3] = test: Drug uptake in Sprague-Dawley rat striatum assessed as reduction of striatal binding potential at 37 MBq, iv treated 45 mins after DAT inhibitor GBR-12909 challenge measured after 60 mins; type: ADME, organism-based; design: scale not given: the % may be the effect or the level left; settings: in vivo, 1 h
How it was run: (§2)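 The same animal then received 1.5 mg/kg GBR12909 45 min before a second 37 MBq dose, followed by another 60 min scan. Striatal binding potential was read for the 15, 30 and 60 min time-frames, and the reduction was expressed in %.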

Striatum [4] = test: Drug uptake in Sprague-Dawley rat striatum assessed per cm'3 at 37 MBq, iv after 60 mins; type: ADME, organism-based; settings: in vivo, 1 h
How it was run: (§3)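 Baseline small-animal PET in one male Sprague–Dawley rat: 37 MBq (1 mCi) tracer injected, and full dynamic acquisition started at injection and ran 60 min. Images were reconstructed and coregistered with MRI. Striatal uptake was given as %ID per cm³ for the 15, 30 and 60 min time-frames.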

Striatum [5] = test: Drug uptake in Sprague-Dawley rat striatum assessed per cm'3 at 37 MBq, iv after 4 mins; type: ADME, organism-based; settings: in vivo
[6] = Ratio of drug uptake in striatum to cerebellum of Sprague-Dawley rat at 37 MBq, iv after 15 mins; type: ADME, organism-based; settings: in vivo, 0.25 h; how it was run: as §1
Striatum [7] = test: Drug uptake in Sprague-Dawley rat striatum assessed per cm'3 at 37 MBq, iv treated 45 mins after DAT inhibitor GBR-12909 challenge measured after 30 mins; type: ADME, organism-based; settings: in vivo, 0.5 h
How it was run: (§4)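 This was the same rat after its baseline scan. It was pretreated with 1.5 mg/kg GBR12909 45 min before a second 37 MBq tracer injection, and dynamic PET acquisition ran 60 min from injection. Striatal uptake was given as %ID per cm³ for the 15, 30 and 60 min time-frames.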

Striatum [8] = test: Drug uptake in Sprague-Dawley rat striatum assessed per cm'3 at 37 MBq, iv treated 45 mins after DAT inhibitor GBR-12909 challenge measured after 15 mins; type: ADME, organism-based; settings: in vivo, 0.25 h; how it was run: as §4
Striatum [9] = test: Drug uptake in Sprague-Dawley rat striatum assessed per cm'3 at 37 MBq, iv treated 45 mins after DAT inhibitor GBR-12909 challenge measured after 60 mins; type: ADME, organism-based; settings: in vivo, 1 h; how it was run: as §4
Striatum [10] = test: Drug uptake in Sprague-Dawley rat striatum assessed per cm'3 at 37 MBq, iv after 30 mins; type: ADME, organism-based; settings: in vivo, 0.5 h; how it was run: as §3
[11] = Ratio of drug uptake in striatum to cerebellum of Sprague-Dawley rat at 37 MBq, iv after 60 mins; type: ADME, organism-based; settings: in vivo, 1 h; how it was run: as §1
Striatum [12] = test: Drug uptake in Sprague-Dawley rat striatum assessed as reduction of striatal binding potential at 37 MBq, iv treated 45 mins after DAT inhibitor GBR-12909 challenge measured after 15 mins; type: ADME, organism-based; design: scale not given: the % may be the effect or the level left; settings: in vivo, 0.25 h; how it was run: as §2
[13] = Ratio of drug uptake in striatum to cerebellum of Sprague-Dawley rat at 37 MBq, iv treated 45 mins after DAT inhibitor GBR-12909 challenge measured after 60 mins; type: ADME, organism-based; settings: in vivo, 1 h
How it was run: (§5)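 Same male Sprague–Dawley rat, rescanned after baseline. GBR12909 1.5 mg/kg given 45 min before a second 37 MBq tracer dose. Dynamic acquisition for 60 min, started at injection. Read-out is the striatum/cerebellum radioactivity-concentration ratio at the 15, 30 and 60 min time frames.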

Striatum [14] = test: Drug uptake in Sprague-Dawley rat striatum assessed per cm'3 at 37 MBq, iv after 15 mins; type: ADME, organism-based; settings: in vivo, 0.25 h; how it was run: as §3
[15] = Ratio of drug uptake in striatum to cerebellum of Sprague-Dawley rat at 37 MBq, iv treated 45 mins after DAT inhibitor GBR-12909 challenge measured after 15 mins; type: ADME, organism-based; settings: in vivo, 0.25 h; how it was run: as §5
[16] = Ratio of drug uptake in striatum to cerebellum of Sprague-Dawley rat at 37 MBq, iv treated 45 mins after DAT inhibitor GBR-12909 challenge measured after 30 mins; type: ADME, organism-based; settings: in vivo, 0.5 h; how it was run: as §5
Striatum [17] = test: Drug uptake in Sprague-Dawley rat striatum assessed as reduction of striatal binding potential at 37 MBq, iv treated 45 mins after DAT inhibitor GBR-12909 challenge measured after 30 mins; type: ADME, organism-based; design: scale not given: the % may be the effect or the level left; settings: in vivo, 0.5 h; how it was run: as §2

Sequence of Sodium-dependent dopamine transporter (Q01959 whole entry): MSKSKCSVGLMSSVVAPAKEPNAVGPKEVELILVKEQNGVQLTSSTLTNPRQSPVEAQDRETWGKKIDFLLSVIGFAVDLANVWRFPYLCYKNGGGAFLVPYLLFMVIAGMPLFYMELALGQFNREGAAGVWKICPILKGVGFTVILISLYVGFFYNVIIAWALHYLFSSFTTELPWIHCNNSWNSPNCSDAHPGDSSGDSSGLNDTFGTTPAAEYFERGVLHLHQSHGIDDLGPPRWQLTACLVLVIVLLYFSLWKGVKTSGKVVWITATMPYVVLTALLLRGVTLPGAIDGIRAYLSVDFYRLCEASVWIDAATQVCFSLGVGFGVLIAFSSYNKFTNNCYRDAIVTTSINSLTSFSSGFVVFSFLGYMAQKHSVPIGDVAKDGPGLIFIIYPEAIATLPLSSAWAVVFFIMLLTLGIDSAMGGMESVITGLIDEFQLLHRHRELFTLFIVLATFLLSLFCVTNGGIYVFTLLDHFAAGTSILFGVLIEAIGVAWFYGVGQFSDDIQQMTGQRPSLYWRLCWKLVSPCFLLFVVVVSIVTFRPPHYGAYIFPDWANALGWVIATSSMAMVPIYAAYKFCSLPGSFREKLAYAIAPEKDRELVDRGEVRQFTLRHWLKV

| SMILES | pIC50 [1] | Ratio [2] | Activity (Striatum [3]) [%] | Activity (Striatum [4]) [%ID] | Drug uptake (Striatum [5]) [%] | Ratio [6] | Activity (Striatum [7]) [%ID] | Activity (Striatum [8]) [%ID] | Activity (Striatum [9]) [%ID] | Activity (Striatum [10]) [%ID] | Ratio [11] | Activity (Striatum [12]) [%] | Ratio [13] | Activity (Striatum [14]) [%ID] | Ratio [15] | Ratio [16] | Activity (Striatum [17]) [%] |
| --- | --- | --- | --- | --- | --- | --- | --- | --- | --- | --- | --- | --- | --- | --- | --- | --- | --- |
| COC(=O)[C@H]1[C@@H](c2ccc(C)cc2)C[C@@H]2CC[C@H]1N2CC#CCF | 8.52 |  |  |  |  |  |  |  |  |  |  |  |  |  |  |  |  |
| Cc1ccc([C@H]2C[C@@H]3CC[C@H]([C@H]2C(=O)O[11CH3])N3CC#CCF)cc1 |  | 3.6 | 57 | 2.1 | 2.22 | 2.4 | 1.6 | 2.1 | 1.2 | 2.1 | 5 | 32 | 1.61 | 2 | 1.25 | 1.67 | 41 |
